Data set [1] is filed under the species Homo sapiens. In words: Selectivity ratio of IC50 for PI3Kgamma (unknown origin) to IC50 for PI3Kalpha (unknown origin).
Data set [2] in a line: Cytotoxicity against human PANC1 cells assessed as cell growth inhibition after 48 hrs by MTT assay. The data set is classed as functional. Particulars: PANC-1, 48 h. In short, it runs like this: (§1)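 MTT assay: 3 × 10^3 cells/well seeded, compounds added after 24 h at final […], 48 h exposure. MTT (2.5 mg/mL in PBS) added, formazan dissolved in DMSO, absorbance 570 nm. Viability as % of untreated; three independent experiments, mean ± SD.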
On the technique in general: Tetrazolium assays rely on reduction of a dye to a coloured formazan, in cell work by metabolically active cells.

Data set [3] in a line: Cytotoxicity against human MCF7 cells assessed as cell growth inhibition after 48 hrs by MTT assay. The data set is classed as functional. Particulars: MCF7, 48 h. In short, it runs like this:
as §1

For data set [4], the species on record is Homo sapiens. In words: Selectivity ratio of IC50 for PI3Kdelta (unknown origin) to IC50 for PI3Kalpha (unknown origin).
For data set [5], the species on record is Homo sapiens. The experiment in a line: Selectivity ratio of IC50 for PI3Kbeta (unknown origin) to IC50 for PI3Kalpha (unknown origin).
Data set [6] can be described thus: Cytotoxicity against human HL60 cells assessed as cell growth inhibition after 48 hrs by MTT assay. The data set is classed as functional. Particulars: HL-60, 48 h. A digest of the protocol:
as §1

Data set [7] has as its target Phosphatidylinositol 4,5-bisphosphate 3-kinase catalytic subunit alpha isoform (Homo sapiens, UniProt P42336). The experiment in a line: Inhibition of PI3Kalpha (unknown origin) using diC8 PIP2 as substrate at 0.5 uM after 80 mins by ADP-glo assay. A general note: In ADP-Glo the light output rises with the ADP produced.
The nature of data set [8]: Cytotoxicity against human A375 cells assessed as cell growth inhibition after 48 hrs by MTT assay. The data set is classed as functional. The following applies: A-375, 48 h. A digest of the protocol: as §1
Data set [9] in a line: Cytotoxicity against human PC3 cells assessed as cell growth inhibition after 48 hrs by MTT assay. The data set is classed as functional. The following applies: PC-3, 48 h. A digest of the protocol: as §1
A short description of data set [10]: Thermodynamic equilibrium solubility of compound in PBS up to 300 ug after 4 hrs by UV absorbance method. Type of data set: physicochemical. Particulars: read-out: Therm_solubility. A digest of the protocol:
(§2)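 Methanol stock evaporated in wells to give 1–300 µg solid; 200 µl medium (water, PBS, SGF or SIF) added, shaken 300 rpm 4 h at 25 ± 1 °C, equilibrated overnight, centrifuged; supernatant UV absorbance at λmax; saturation point from concentration–absorbance curve; triplicate.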

Data set [11] is described as follows: Thermodynamic equilibrium solubility of compound in simulated intestinal fluid up to 300 ug after 4 hrs by UV absorbance method. The following applies: read-out: Therm_solubility. Type of data set: ADME. A digest of the protocol: as §2
Data set [12] can be described thus: Thermodynamic equilibrium solubility of compound in simulated gastric fluid up to 300 ug after 4 hrs by UV absorbance method. The data set is classed as ADME. Particulars: read-out: Therm_solubility. In short, it runs like this:
as §2

Data set [13] is described as follows: Thermodynamic equilibrium solubility of compound in water up to 300 ug after 4 hrs by UV absorbance method. The data set is classed as physicochemical. Particulars: read-out: Therm_solubility. In short, it runs like this: as §2

≈ marks a conversion by molar mass, not a printed value.

Chain of Phosphatidylinositol 4,5-bisphosphate 3-kinase catalytic subunit alpha isoform (P42336 whole entry, canonical isoform): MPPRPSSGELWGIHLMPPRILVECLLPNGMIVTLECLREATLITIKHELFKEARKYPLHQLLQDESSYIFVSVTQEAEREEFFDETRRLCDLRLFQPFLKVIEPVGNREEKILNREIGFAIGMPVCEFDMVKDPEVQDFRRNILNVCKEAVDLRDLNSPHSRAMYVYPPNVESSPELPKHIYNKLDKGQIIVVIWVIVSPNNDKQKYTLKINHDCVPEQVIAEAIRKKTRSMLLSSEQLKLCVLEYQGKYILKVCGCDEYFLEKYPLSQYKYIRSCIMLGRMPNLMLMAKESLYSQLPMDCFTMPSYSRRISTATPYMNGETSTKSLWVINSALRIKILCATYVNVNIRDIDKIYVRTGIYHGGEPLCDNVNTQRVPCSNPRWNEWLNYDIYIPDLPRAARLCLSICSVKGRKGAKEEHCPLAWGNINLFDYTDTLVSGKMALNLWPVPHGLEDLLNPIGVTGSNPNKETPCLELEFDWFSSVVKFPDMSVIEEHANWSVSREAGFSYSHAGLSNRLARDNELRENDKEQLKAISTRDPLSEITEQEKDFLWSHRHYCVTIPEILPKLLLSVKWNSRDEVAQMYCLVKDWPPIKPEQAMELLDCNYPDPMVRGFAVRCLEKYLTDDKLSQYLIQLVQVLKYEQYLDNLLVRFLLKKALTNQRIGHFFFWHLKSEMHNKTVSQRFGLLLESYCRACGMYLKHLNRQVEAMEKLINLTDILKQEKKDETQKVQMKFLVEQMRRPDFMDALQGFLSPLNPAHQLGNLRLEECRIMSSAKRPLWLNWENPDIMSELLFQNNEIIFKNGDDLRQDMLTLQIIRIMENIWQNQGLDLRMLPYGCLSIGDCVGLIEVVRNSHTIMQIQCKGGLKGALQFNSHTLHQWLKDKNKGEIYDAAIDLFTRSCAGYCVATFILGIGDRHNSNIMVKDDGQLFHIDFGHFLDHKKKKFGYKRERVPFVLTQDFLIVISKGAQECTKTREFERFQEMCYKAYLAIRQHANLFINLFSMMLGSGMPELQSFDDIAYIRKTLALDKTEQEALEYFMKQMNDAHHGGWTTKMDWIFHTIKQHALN

One may read the GI50 as the concentration at which growth is held to half of that of the control. What is called inhibition is how much of the control response was suppressed. Regarding `CC(=O)c1ccc(-c2ccc3ncnc(Nc4ccc(CC#N)cc4)c3c2)cc1`, the Ratio IC50 in the data set listed under Homo sapiens [1] is 0.5; in the data set filed under Homo sapiens [4], more than 37; in the data set filed under Homo sapiens [5], more than 37. Moreover, the GI50 was found to be 13 µM in data set [2]; 45 µM in [3]; 28 µM in data set [6]; 32 µM in data set [8]; 24 µM in data set [9]. In addition, in [7], the inhibition was 44%.

In the case of `N#CCc1ccc(Nc2ncnc3ccc(-c4ccc5c(c4)OCCO5)cc23)cc1`, the figures for the Ratio IC50 in the data set listed under Homo sapiens [1], in the data set filed under Homo sapiens [4] and in the data set listed under Homo sapiens [5] were 4, more than 29.2 and more than 29.2, respectively. Also, the GI50 in data set [2] came out at 32 µM; in [3] it was 34 µM; in data set [6], 21 µM; in data set [8], 27 µM; in [9], 34 µM. The inhibition in data set [7] came out at 33%.

Turning to `N#CCc1ccc(Nc2ncnc3ccc(-c4cc5ccccc5o4)cc23)cc1`, the GI50 in data set [2] was determined as 28 µM; in [3], 9 µM; in [6], 17 µM; in data set [8], 10 µM; in data set [9], 8 µM. Moreover, the inhibition in data set [7] was found to be 29.8%.

On to `N#CCc1ccc(Nc2ncnc3ccc(-c4cccc5c4sc4ccccc45)cc23)cc1`, for which the GI50 came out at 33 µM in data set [2]; 34 µM in data set [3]; 31 µM in data set [6]; 34 µM in data set [8]; 18 µM in data set [9].

`N#CCc1ccc(Nc2ncnc3ccc(-c4ccc(OCc5ccc(F)cc5)cc4)cc23)cc1`: the GI50 was 13 µM in [2]; 12 µM in [3]; 14 µM in [6]; 16 µM in data set [8]; 13 µM in [9]. In [7], the inhibition was determined as 11%.

With `N#CCc1ccc(Nc2ncnc3ccc(-c4ccncc4)cc23)cc1`, the Ratio IC50 is 0.5 in the data set filed under Homo sapiens [1], more than 14.2 in the data set filed under Homo sapiens [4] and more than 14.2 in the data set filed under Homo sapiens [5]. In addition, the GI50 in [2] was determined as 39 µM; in data set [3], 32 µM; in [6] it was 32 µM; in [8], 35 µM; in data set [9] it was 76 µM. In addition, the inhibition in [7] worked out at 45.6%.

Turning to `N#CCc1ccc(Nc2ncnc3ccc(-c4ccc5ccccc5c4)cc23)cc1`, the GI50 came to 48 µM in [2]; 16 µM in [3]; 25 µM in data set [6]; 31 µM in data set [8]; 22 µM in data set [9]. Further, in [7], the inhibition is 8.2%.

Take `N#CCc1ccc(Nc2ncnc3ccc(-c4ccc5c(c4)OCO5)cc23)cc1`: the values for the Ratio IC50 in the data set filed under Homo sapiens [1], in the data set listed under Homo sapiens [4] and in the data set filed under Homo sapiens [5] were 0.6, more than 31.1 and more than 31.1, respectively. The GI50 in data set [2] is 33 µM; in [3], 34 µM; in data set [6] it was 27 µM; in data set [8] it was 24 µM; in [9] it was 7 µM. Further, the inhibition in [7] was found to be 48.6%.

Take `CC(=O)Nc1cccc(-c2ccc3ncnc(Nc4ccc(CC#N)cc4)c3c2)c1`: the GI50 in data set [2] is 40 µM; in data set [3], 23 µM; in data set [6], 32 µM; in [8], 24 µM; in data set [9], 27 µM. This compound also returned an inhibition in data set [7] of 16.4%.

As for `N#CCc1ccc(Nc2ncnc3ccc(-c4ccccc4C=O)cc23)cc1`, the GI50 in [2] came to 90 µM; in [3] it was 91 µM; in data set [6], 42 µM; in [8], 39 µM; in data set [9], 21 µM. For the same compound, in [7], the inhibition turned out to be 1.3%.

Regarding `C=Cc1ccc(-c2ccc3ncnc(Nc4ccc(CC#N)cc4)c3c2)cc1`, the concentration for 50% growth inhibition (GI50) is 32 µM in [2]; 11 µM in data set [3]; 16 µM in [6]; 27 µM in data set [8]; 34 µM in [9]. The Ratio IC50 in the data set filed under Homo sapiens [4] and in the data set listed under Homo sapiens [5] was 1 throughout. The same compound displayed an inhibition in data set [7] of 36.4%.

In the case of `N#CCc1ccc(Nc2ncnc3ccc(-c4ccc(F)cc4F)cc23)cc1`, the GI50 in data set [2] is 21 µM; in data set [3], 10 µM; in data set [6] it was 7 µM; in data set [8], 9 µM; in [9] it was 28 µM. Besides, in data set [7], the inhibition was found to be 17%.

In the case of `N#CCc1ccc(Nc2ncnc3ccc(-c4cccc([N+](=O)[O-])c4)cc23)cc1`, the Ratio IC50 in the data set filed under Homo sapiens [1] is 1.9; in the data set filed under Homo sapiens [4], more than 22.2; in the data set listed under Homo sapiens [5] it was more than 22.2. In addition, the GI50 in [2] came out at 7 µM; in [3] it was 12 µM; in [6] it was 15 µM; in [8] it was 23 µM; in data set [9], 29 µM. The inhibition in data set [7] came to 38.1%.

On to `N#CCc1ccc(Nc2ncnc3ccc(-c4ccc(-c5ccccc5)cc4F)cc23)cc1`, for which the GI50 was 33 µM in data set [2]; 13 µM in data set [3]; 16 µM in [6]; 32 µM in data set [8]; 14 µM in data set [9]. The compound also came in with an inhibition in data set [7] of 20.3%.

`N#CCc1ccc(Nc2ncnc3ccc(-c4ccc(-c5ccccc5)cc4)cc23)cc1`: the GI50 in data set [2] turned out to be 30 µM; in [3], 29 µM; in data set [6], 16 µM; in data set [8], 13 µM; in data set [9], 10 µM.

For the compound `N#CCc1ccc(Nc2ncnc3ccc(-c4cccc(O)c4)cc23)cc1`, the solubility thermodynamic at 4 h in data set [10] was 5 µg/mL (≈ 14.2 µM); in data set [11], 5 µg/mL (≈ 14.2 µM); in data set [12], 125 µg/mL (≈ 355 µM); in data set [13], 5 µg/mL (≈ 14.2 µM). Further, the results for the Ratio IC50 in the data set listed under Homo sapiens [1], in the data set filed under Homo sapiens [4] and in the data set listed under Homo sapiens [5] were 16, 2.3 and 5.8, respectively. Further, the GI50 in [2] turned out to be 36 µM; in [3], 15 µM; in data set [6], 24 µM; in [8], 28 µM; in [9] it was 37 µM. In data set [7], this compound had an inhibition of 69.9%.

For the compound `N#CCc1ccc(Nc2ncnc3ccc(-c4cccc5c4oc4ccccc45)cc23)cc1`, the GI50 in data set [2] was 31 µM; in data set [3], 27 µM; in [6] it was 12 µM; in [8] it was 36 µM; in [9], 16 µM. Also, the inhibition in data set [7] is 1.5%.

In the case of `CCOc1ccc(-c2ccc(-c3ccc4ncnc(Nc5ccc(CC#N)cc5)c4c3)cc2)cc1`, the GI50 came out at 33 µM in [2]; 26 µM in [3]; 16 µM in data set [6]; 30 µM in [8]; 17 µM in [9].

On to `N#CCc1ccc(Nc2ncnc3ccc(-c4cc5ccccc5s4)cc23)cc1`, for which the GI50 came to 24 µM in data set [2]; 8 µM in data set [3]; 14 µM in [6]; 14 µM in data set [8]; 13 µM in data set [9]. Moreover, the inhibition in data set [7] is 2.7%.

As for `N#CCc1ccc(Nc2ncnc3ccc(-c4cnc5ccccc5c4)cc23)cc1`, the GI50 in data set [2] came out at 90 µM; in data set [3], 32 µM; in data set [6] it was 44 µM; in data set [8] it was 89 µM; in data set [9], 23 µM.

Take `Cc1ccccc1-c1ccc2ncnc(Nc3ccc(CC#N)cc3)c2c1`: the GI50 in [2] was 68 µM; in data set [3] it was more than 100 µM; in data set [6], 36 µM; in data set [8], 32 µM; in data set [9], 38 µM. Moreover, the inhibition in data set [7] was determined as 4.1%.

The values are drawn from ChEMBL document CHEMBL3868583, “6-Aryl substituted 4-(4-cyanomethyl) phenylamino quinazolines as a new class of isoform-selective PI3K-alpha inhibitors” (Eur J Med Chem, 2016).
